Measured values as given in ChEMBL document CHEMBL2331119 (Bioorg Med Chem Lett, 2013).
Active and inactive are the calls of the source. The calls are words filed in the database; no cut-off is given here.

Columns and labels:
[1] = molecular target: Sodium-dependent dopamine transporter (Homo sapiens, UniProt Q01959); assay: Inhibition of [3H]dopamine uptake at human DAT expressed in COS7 cells after 3 mins by beta-counting; format: cell-based, COS-7
[2] = molecular target: T1, Sodium-dependent serotonin transporter (Homo sapiens, UniProt P31645); format: cell-based, COS-7
Target sequence in this assay (P31645 whole entry): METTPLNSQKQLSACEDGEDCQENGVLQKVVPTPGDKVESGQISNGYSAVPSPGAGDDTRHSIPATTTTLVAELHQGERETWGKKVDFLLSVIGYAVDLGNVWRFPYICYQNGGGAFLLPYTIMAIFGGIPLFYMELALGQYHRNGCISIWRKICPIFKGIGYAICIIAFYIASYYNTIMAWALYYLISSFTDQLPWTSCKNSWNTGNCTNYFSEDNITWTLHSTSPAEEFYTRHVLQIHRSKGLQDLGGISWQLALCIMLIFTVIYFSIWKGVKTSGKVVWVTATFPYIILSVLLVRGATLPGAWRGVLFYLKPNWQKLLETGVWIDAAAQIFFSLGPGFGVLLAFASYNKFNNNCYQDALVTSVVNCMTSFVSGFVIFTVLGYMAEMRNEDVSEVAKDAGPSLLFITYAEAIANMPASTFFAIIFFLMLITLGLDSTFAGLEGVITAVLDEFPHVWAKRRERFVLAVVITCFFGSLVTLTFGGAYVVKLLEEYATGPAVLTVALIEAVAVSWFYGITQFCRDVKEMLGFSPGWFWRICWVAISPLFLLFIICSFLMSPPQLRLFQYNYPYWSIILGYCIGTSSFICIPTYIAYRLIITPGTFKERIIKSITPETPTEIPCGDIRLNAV

[3] = molecular target: Sodium-dependent noradrenaline transporter (Homo sapiens, UniProt P23975); assay: Inhibition of [3H]dopamine uptake at human NET expressed in COS7 cells after 5 mins by beta-counting; format: cell-based, COS-7
Sequence of Sodium-dependent noradrenaline transporter (P23975 whole entry, the tested form may be a part): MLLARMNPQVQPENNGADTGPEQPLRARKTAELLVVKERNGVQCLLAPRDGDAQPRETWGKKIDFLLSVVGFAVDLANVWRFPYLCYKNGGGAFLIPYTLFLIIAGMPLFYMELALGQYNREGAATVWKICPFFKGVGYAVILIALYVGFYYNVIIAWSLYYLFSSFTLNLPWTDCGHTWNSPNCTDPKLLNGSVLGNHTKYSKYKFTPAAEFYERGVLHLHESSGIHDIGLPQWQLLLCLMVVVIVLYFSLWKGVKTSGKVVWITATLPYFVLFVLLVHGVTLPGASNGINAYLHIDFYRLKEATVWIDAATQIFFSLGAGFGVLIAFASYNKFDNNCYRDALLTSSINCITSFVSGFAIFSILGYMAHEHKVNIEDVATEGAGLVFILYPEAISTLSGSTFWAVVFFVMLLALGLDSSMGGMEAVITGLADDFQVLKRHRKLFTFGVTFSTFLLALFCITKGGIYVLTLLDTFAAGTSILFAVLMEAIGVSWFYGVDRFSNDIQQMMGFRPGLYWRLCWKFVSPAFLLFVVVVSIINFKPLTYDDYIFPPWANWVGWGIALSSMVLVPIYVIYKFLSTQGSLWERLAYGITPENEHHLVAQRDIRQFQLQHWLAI

[4] = molecular target: T1, Sodium-dependent serotonin transporter; assay: Binding affinity to EGFP fused human SERT expressed in HEK293 cells after 1 hr by confocal microscopy in presence of 5-HT; format: cell-based
Outline: (§1)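 Live HEK293 cells stably expressing EGFP-hSERT were incubated 1 h at 37°C with 20 nM rhodamine-labeled ligand. […] Confocal microscopy scored red-channel fluorescence at the cell surface against EGFP (green) distribution. Images are representative of more than 3 individual experiments.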
Target sequence in this assay (P31645 whole entry, looked up): as the sequence (P31645 whole entry) above

[5] = molecular target: T1, Sodium-dependent serotonin transporter; assay: Binding affinity to EGFP fused human SERT expressed in HEK293 cells after 1 hr by confocal microscopy in presence of paroxetine; format: cell-based; outline: as §1
Target sequence in this assay (P31645 whole entry, looked up): as the sequence (P31645 whole entry) above

[6] = molecular target: T1, Sodium-dependent serotonin transporter; assay: Binding affinity to EGFP fused human SERT expressed in HEK293 cells after 1 hr by confocal microscopy in presence of S-citalopram; format: cell-based; outline: as §1
Target sequence in this assay (P31645 whole entry, looked up): as the sequence (P31645 whole entry) above

[7] = molecular target: T1, Sodium-dependent serotonin transporter; assay: Binding affinity to EGFP fused human SERT expressed in HEK293 cells after 1 hr by confocal microscopy; format: cell-based; outline: as §1
Target sequence in this assay (P31645 whole entry, looked up): as the sequence (P31645 whole entry) above

COS-7 [8] = assay: Ratio of Ki for human NET expressed in COS7 cells to Ki for human SERT expressed in COS7 cells; format: cell-based
COS-7 [9] = assay: Ratio of Ki for human DAT expressed in COS7 cells to Ki for human SERT expressed in COS7 cells; format: cell-based

Sequence of Sodium-dependent dopamine transporter (Q01959 whole entry): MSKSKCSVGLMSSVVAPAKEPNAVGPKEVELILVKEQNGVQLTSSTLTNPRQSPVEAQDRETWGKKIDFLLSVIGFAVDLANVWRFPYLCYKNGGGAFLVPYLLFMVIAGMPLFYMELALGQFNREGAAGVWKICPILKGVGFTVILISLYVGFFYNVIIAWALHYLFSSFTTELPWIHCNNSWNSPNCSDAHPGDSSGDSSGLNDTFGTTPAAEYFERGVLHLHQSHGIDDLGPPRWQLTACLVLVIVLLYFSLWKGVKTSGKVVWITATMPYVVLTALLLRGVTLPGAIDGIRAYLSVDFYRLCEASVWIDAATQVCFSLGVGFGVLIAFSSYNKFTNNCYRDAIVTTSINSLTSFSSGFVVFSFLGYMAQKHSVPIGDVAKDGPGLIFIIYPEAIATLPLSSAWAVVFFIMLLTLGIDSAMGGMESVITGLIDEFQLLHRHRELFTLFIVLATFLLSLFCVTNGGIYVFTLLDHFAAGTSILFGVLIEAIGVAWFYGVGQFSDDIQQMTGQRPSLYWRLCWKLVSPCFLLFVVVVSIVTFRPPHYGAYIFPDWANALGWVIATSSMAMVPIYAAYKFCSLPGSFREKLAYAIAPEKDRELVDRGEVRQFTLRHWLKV

CCN(CC)c1ccc2c(-c3ccc(S(=O)(=O)NCCCCCC(=O)NCCN4[C@@H]5CC[C@@H]4[C@@H](C(=O)OC)[C@@H](c4ccc(Cl)c(Cl)c4)C5)cc3S(=O)(=O)[O-])c3ccc(=[N+](CC)CC)cc-3oc2c1
Ki [1]: 62 nM
Ki [2]: 392 nM
Ki [3]: 194 nM

CCN(CC)c1ccc2c(-c3ccc(S(=O)(=O)NCCCCCC(=O)NCCC(=O)Nc4cccc(-c5ccc6c(c5)COC6(CCCN(C)C)c5ccc(F)cc5)c4)cc3S(=O)(=O)[O-])c3ccc(=[N+](CC)CC)cc-3oc2c1 (stereo not drawn)
Ki [1]: 10900 nM
Ki [2]: 225 nM
Ki [3]: 11800 nM
Activity [4]: inactive
Activity [5]: inactive
Activity [6]: inactive
Activity [7]: Active
Ratio Ki (COS-7 [8]): 50
Ratio Ki (COS-7 [9]): 50

CN(C)CCCC1(c2ccc(F)cc2)OCc2cc(-c3cccc(N)c3)ccc21 (stereo not drawn)
Ki [2]: 390 nM
